Measured values taken from ChEMBL document CHEMBL2034814, “Synthesis and evaluation of γ-lactam analogs of PGE₂ as EP4 and EP2/EP4 agonists” (Bioorg Med Chem, 2012).

Tests used:
[1] = Drug release from PLGA microsphere assessed as compound remaining in microsphere at 100 ug/ml after 14 days in presence of 5% methanol; assay type: physicochemical; conditions: 336 h
Rattus norvegicus [2] = assay: Induction of bone fracture healing in CrJ:CD(SD)IGS rat assessed as breaking strength of fractured fibulae at 10 ug/kg administered tropically as PLGA microsphere formulation measured after 17 days relative to control; assay type: functional
Outline: (§1)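 Male Sprague–Dawley rats, 8 weeks old. Under sodium pentobarbital (30–50 mg/kg) the left fibula midshaft was exposed and cut. Compound in PLGA microspheres injected topically at the fracture. At 17 days fibulae removed for three-point destructive bending; breaking strength expressed as % of the mean of nonfractured fibulae from intact rats, with vehicle-treated fractured controls.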

[3] = target: Prostaglandin E2 receptor EP2 subtype (Rattus norvegicus, UniProt Q62928); assay: Agonist activity at rat EP2 receptor expressed in CHO cells assessed as cAMP production after 10 mins by radioimmunoassay; assay type: functional, cell-based
Outline: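 CHO cells expressing rat EP2 receptor, seeded 1 × 10^5 cells/well and grown 2 days; washed, incubated 10 min at 37 °C in MEM with 2 µM diclofenac, then preincubated 10 min in assay medium with 1% BSA. Compound added, 10 min at 37 °C, stopped with ice-cold 10% trichloroacetic acid; cAMP measured by radioimmunoassay.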

[4] = target: T1, Prostaglandin E2 receptor EP1 subtype (Mus musculus, UniProt P35375); assay: Displacement of [3H]PGE2 from mouse EP1 receptor expressed in CHO cells after 20 mins by scintillation counting; assay type: cell-based
T1 sequence (P35375 whole entry): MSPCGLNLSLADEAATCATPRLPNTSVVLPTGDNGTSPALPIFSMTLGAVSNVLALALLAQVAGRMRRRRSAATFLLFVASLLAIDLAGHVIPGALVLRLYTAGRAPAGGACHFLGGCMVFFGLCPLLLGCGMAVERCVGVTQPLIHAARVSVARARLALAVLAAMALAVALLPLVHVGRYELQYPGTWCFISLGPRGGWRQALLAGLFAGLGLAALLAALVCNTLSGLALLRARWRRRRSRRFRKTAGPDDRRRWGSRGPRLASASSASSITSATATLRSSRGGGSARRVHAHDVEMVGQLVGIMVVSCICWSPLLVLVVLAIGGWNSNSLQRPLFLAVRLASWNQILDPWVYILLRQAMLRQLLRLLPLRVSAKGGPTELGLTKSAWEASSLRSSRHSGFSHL

[5] = target: Prostaglandin E2 receptor EP2 subtype (Mus musculus, UniProt Q62053); assay: Displacement of [3H]PGE2 from mouse EP2 receptor expressed in CHO cells after 60 mins by scintillation counting; assay type: cell-based
Rattus norvegicus [6] = assay: Induction of bone fracture healing in CrJ:CD(SD)IGS rat assessed as breaking strength of fractured fibulae at 300 ug/kg administered tropically as PLGA microsphere formulation measured after 17 days relative to control; assay type: functional; outline: as §1
[7] = Drug release from PLGA microsphere assessed as compound remaining in microsphere at 100 ug/ml after 28 days in presence of 5% methanol; assay type: physicochemical; conditions: 672 h
Rattus norvegicus [8] = assay: Induction of bone fracture healing in CrJ:CD(SD)IGS rat assessed as breaking strength of fractured fibulae administered tropically as PLGA microsphere formulation measured after 17 days relative to control; assay type: functional, organism-based; outline: as §1
[9] = Drug release from PLGA microsphere assessed as compound remaining in microsphere at 100 ug/ml after 7 days in presence of 5% methanol; assay type: physicochemical; conditions: 168 h
Rattus norvegicus [10] = assay: Induction of bone fracture healing in CrJ:CD(SD)IGS rat assessed as breaking strength of fractured fibulae at 100 ug/kg administered tropically as PLGA microsphere formulation measured after 17 days relative to control; assay type: functional; outline: as §1
[11] = target: Prostaglandin E2 receptor EP4 subtype (Rattus norvegicus, UniProt P43114); assay: Agonist activity at rat EP4 receptor expressed in CHO cells assessed as cAMP production after 10 mins by radioimmunoassay; assay type: functional, cell-based
[12] = target: T2, Prostaglandin E2 receptor EP3 subtype (Mus musculus, UniProt P30557); assay: Displacement of [3H]PGE2 from mouse EP3 receptor expressed in CHO cells after 60 mins by scintillation counting; assay type: cell-based
T2 sequence (P30557 whole entry): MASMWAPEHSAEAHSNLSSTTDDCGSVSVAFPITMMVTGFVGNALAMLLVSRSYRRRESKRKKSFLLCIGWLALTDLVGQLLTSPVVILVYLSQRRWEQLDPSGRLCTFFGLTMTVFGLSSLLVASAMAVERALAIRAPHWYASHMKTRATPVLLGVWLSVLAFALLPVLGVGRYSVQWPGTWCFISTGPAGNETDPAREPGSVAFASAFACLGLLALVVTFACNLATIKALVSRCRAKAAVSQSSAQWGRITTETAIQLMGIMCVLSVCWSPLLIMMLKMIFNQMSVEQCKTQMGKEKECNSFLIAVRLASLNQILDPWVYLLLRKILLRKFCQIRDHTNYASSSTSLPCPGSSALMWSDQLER

[13] = target: Prostaglandin E2 receptor EP4 subtype (Mus musculus, UniProt P32240); assay: Displacement of [3H]PGE2 from mouse EP4 receptor expressed in CHO cells after 60 mins by scintillation counting; assay type: cell-based
Rattus norvegicus [14] = assay: Induction of bone fracture healing in CrJ:CD(SD)IGS rat assessed as breaking strength of fractured fibulae at 3 ug/kg administered tropically as PLGA microsphere formulation measured after 17 days relative to control; assay type: functional; outline: as §1
[15] = Drug release from PLGA microsphere assessed as compound remaining in microsphere at 100 ug/ml after 21 days in presence of 5% methanol; assay type: physicochemical; conditions: 504 h
Rattus norvegicus [16] = assay: Induction of bone fracture healing in CrJ:CD(SD)IGS rat assessed as breaking strength of fractured fibulae at 30 ug/kg administered tropically as PLGA microsphere formulation measured after 17 days relative to control; assay type: functional; outline: as §1
[17] = Drug release from PLGA microsphere assessed as compound remaining in microsphere at 100 ug/ml after 7 days; assay type: physicochemical; conditions: 168 h
Rattus norvegicus [18] = assay: Toxicity in CrJ:CD(SD)IGS rat assessed as change in heart rate at 300 ug/kg, administered tropically as PLGA microsphere formulation; assay type: organism-based; conditions: in vivo, topical_or_ocular, 0.3 mg/kg
Outline: (§2)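 Male Sprague–Dawley rats, 7–9 weeks old, anesthetized with urethane (1.5 g/kg, sc); compound given as PLGA microsphere formulation, with heart rate and mean blood pressure monitored.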

[19] = Drug release from PLGA microsphere assessed as compound remaining in microsphere at 100 ug/ml after 28 days; assay type: physicochemical; conditions: 672 h
[20] = Drug release from PLGA microsphere assessed as compound remaining in microsphere at 100 ug/ml after 14 days; assay type: physicochemical; conditions: 336 h
Rattus norvegicus [21] = assay: Toxicity in CrJ:CD(SD)IGS rat assessed as change in mean blood pressure at 1000 ug/kg administered tropically as PLGA microsphere formulation; assay type: organism-based; conditions: in vivo, topical_or_ocular, 1 mg/kg; outline: as §2
Rattus norvegicus [22] = assay: Toxicity in CrJ:CD(SD)IGS rat assessed as change in heart rate at 1000 ug/kg, administered tropically as PLGA microsphere formulation; assay type: organism-based; conditions: in vivo, topical_or_ocular, 1 mg/kg; outline: as §2
Rattus norvegicus [23] = assay: Toxicity in CrJ:CD(SD)IGS rat assessed as change in mean blood pressure at 300 ug/kg administered tropically as PLGA microsphere formulation; assay type: organism-based; conditions: in vivo, topical_or_ocular, 0.3 mg/kg; outline: as §2
Rattus norvegicus [24] = assay: Toxicity in CrJ:CD(SD)IGS rat assessed as change in mean blood pressure at 3000 ug/kg administered tropically as PLGA microsphere formulation; assay type: organism-based; conditions: in vivo, topical_or_ocular, 3 mg/kg; outline: as §2
[25] = Drug release from PLGA microsphere assessed as compound remaining in microsphere at 100 ug/ml after 21 days; assay type: physicochemical; conditions: 504 h
Rattus norvegicus [26] = assay: Toxicity in CrJ:CD(SD)IGS rat assessed as change in heart rate at 3000 ug/kg, administered tropically as PLGA microsphere formulation; assay type: organism-based; conditions: in vivo, topical_or_ocular, 3 mg/kg; outline: as §2

Chain of Prostaglandin E2 receptor EP4 subtype (Mus musculus, UniProt P32240) (P32240 whole entry): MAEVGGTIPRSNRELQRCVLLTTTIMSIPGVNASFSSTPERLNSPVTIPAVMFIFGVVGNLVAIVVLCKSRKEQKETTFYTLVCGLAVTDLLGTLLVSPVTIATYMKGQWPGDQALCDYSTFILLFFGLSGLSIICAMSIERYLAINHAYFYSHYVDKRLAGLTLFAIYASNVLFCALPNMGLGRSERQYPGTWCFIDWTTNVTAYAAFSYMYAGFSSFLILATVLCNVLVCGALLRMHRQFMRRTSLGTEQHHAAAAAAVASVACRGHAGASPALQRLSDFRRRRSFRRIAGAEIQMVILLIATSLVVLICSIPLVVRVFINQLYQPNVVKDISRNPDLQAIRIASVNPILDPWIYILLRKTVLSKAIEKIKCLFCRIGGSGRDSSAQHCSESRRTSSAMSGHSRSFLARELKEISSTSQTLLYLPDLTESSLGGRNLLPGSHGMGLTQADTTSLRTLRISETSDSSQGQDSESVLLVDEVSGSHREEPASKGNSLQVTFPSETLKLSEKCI
Chain of Prostaglandin E2 receptor EP4 subtype (Rattus norvegicus, UniProt P43114) (P43114 whole entry): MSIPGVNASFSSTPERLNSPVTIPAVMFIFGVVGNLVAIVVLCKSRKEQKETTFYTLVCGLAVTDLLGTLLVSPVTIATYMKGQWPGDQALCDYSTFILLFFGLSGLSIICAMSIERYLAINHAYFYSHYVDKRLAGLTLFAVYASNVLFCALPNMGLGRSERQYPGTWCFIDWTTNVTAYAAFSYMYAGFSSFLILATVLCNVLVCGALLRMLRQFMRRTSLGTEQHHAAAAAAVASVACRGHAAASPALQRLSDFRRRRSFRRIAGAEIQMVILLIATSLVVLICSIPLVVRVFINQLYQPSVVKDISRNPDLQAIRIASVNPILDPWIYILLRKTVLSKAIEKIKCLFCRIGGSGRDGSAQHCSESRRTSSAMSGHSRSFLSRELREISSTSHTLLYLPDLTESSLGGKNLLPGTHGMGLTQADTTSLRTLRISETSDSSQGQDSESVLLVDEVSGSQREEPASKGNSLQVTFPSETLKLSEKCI
Chain of Prostaglandin E2 receptor EP2 subtype (Mus musculus, UniProt Q62053) (Q62053 whole entry): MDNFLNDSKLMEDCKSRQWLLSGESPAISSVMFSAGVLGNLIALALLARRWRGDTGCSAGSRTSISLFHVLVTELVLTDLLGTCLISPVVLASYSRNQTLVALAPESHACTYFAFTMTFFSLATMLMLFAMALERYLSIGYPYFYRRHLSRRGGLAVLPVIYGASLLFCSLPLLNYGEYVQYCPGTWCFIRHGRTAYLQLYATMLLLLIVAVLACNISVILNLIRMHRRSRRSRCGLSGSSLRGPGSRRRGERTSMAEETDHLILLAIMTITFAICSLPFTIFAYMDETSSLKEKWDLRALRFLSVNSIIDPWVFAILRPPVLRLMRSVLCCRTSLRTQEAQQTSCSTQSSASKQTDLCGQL
Chain of Prostaglandin E2 receptor EP2 subtype (Rattus norvegicus, UniProt Q62928) (Q62928 whole entry): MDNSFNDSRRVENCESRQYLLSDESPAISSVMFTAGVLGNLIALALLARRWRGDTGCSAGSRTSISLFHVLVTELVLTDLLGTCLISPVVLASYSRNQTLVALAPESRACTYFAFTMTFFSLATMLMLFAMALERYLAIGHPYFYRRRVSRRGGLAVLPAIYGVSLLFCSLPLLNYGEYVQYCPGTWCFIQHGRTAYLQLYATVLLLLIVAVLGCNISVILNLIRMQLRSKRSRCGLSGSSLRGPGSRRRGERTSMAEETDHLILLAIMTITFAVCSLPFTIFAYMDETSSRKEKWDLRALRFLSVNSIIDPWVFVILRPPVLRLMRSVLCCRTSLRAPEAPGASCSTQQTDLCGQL

## Cc1ccc2oc(-c3cccc(C[C@H](O)/C=C/[C@H]4CCC(=O)N4CCSc4nc(C(=O)O)cs4)c3)nc2c1
[1]
  Activity: 93.1%
Rattus norvegicus [2]
  Activity: 87.7%
[3]
  EC50: > 10000 nM
[4]
  Ki: 1300 nM
[5]
  Ki: 21 nM
Rattus norvegicus [6]
  Activity: 144.3%
[7]
  Activity: 79.3%
Rattus norvegicus [8]
  Activity: Dose-dependent effect
[9]
  Activity: 99.6%
Rattus norvegicus [10]
  Activity: 136%
[11]
  EC50: 8.8 nM
[12]
  Ki: > 10000 nM
[13]
  Ki: 0.21 nM
Rattus norvegicus [14]
  Activity: 77.7%
[15]
  Activity: 85.2%
Rattus norvegicus [16]
  Activity: 98.1%

## O=C(O)CCCSCCN1C(=O)CC[C@@H]1/C=C/[C@@H](O)Cc1cccc(-c2cc3ccccc3o2)c1
[17]
  Activity: 94.8%
Rattus norvegicus [18]
  Activity: 106.3%
[19]
  Activity: 46.3%
[20]
  Activity: 91.1%
Rattus norvegicus [21]
  Activity: 98.2%
Rattus norvegicus [22]
  Activity: 104.6%
[4]
  Ki: > 10000 nM
[5]
  Ki: 2000 nM
Rattus norvegicus [6]
  Activity: 154%
Rattus norvegicus [8]
  Activity: Dose-dependent effect
Rattus norvegicus [10]
  Activity: 136.3%
[11]
  EC50: 7 nM
Rattus norvegicus [23]
  Activity: 98.4%
[12]
  Ki: > 10000 nM
Rattus norvegicus [24]
  Activity: 97.3%
[13]
  Ki: 0.1 nM
[25]
  Activity: 83.5%
Rattus norvegicus [26]
  Activity: 111.4%
Rattus norvegicus [16]
  Activity: 95.4%
